Experimental findings from PubChem BioAssay are described below.

Assay [1] can be described thus: reducers of endogenous Her2 protein level, primary screen, SKBR3 breast tumor cells, AlphaScreen, ATP viability (AID 461).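 For Her2 level: lower value means less Her2 protein in the cells.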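 For viability: percent of carrier control wells set as 100% viability.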 The following applies: 18-24 h, measured here: SKBR3 viability, ATP luminescence, at 10 µM.
In assay [2] the target is Receptor tyrosine-protein kinase erbB-2 (Homo sapiens) (UniProt P04626). The description is as above. Conditions: 18-24 h, at 10 µM, stronger effect = lower value.
Assay [3] is described as follows: SK-BR-3 cell growth inhibitors, pilot screen, 24 h, human (AID 572;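 active = viability at or below 10% of carrier control in both of two separate runs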;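 note: compound exposure lasted between 18 and 24 h rather than exactly 24 h; 100% = carrier-treated control wells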). The following applies: SK-BR-3 viability, CellTiter-Glo luminescence, at 10 µM, stronger effect = lower value.
Assay [4] in a line: HUVEC growth inhibition – cell-based, human, primary screen (AID 575;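 active = viability at or below 30% in both replicate assays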;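 note: 100% = median of untreated cell wells with 0.1% DMSO on each plate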). Conditions: HUVEC proliferation, CellTiter-Glo luminescence, 72 h; at 10 µM; stronger effect = lower value. A digest of the protocol: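 Test system – primary HUVEC, no more than 12 passages · Dosing – one dose, 10 µM final, 0.1% DMSO · Times – 72 h treatment at 37 °C · Measured by – ATP-based CellTiter-Glo luminescent read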

The nature of assay [5]: growth inhibitors of H69AR lung tumor, primary screen, human, duplicate replicates (AID 580;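 active = viability at or under a set limit in both replicates, limit being median viability minus 3 SD, cut at about 48% in these data, passing the limit was not always enough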;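 note: 100% = mean luminescence of untreated wells and 0% = no signal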). The following applies: H69AR lung tumor cells viability, ATP luminescence, 72 h; at 10 µM; stronger effect = lower value.
A short description of assay [6]: reversal of MRP1-mediated doxorubicin resistance, pilot screen, H69AR cells, doxorubicin co-treatment (AID 601;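 active = viability loss from added drug above about 55%, and viability with drug at most 40%, in both replicates, limit read from the data, passing the limit was not always enough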). Conditions: CellTiter-Glo, 72 h, at 10 µM; for differential viability (reversal): stronger effect = higher value. (In general: Cellular ATP, detected with luciferase, serves as a proxy for viable cell number.)
A short description of assay [7]: 384-well plate pilot, post-Golgi transport modulator project, inhibition of yeast transport mutant growth (AID 636; in the data active = inhibition above about 31%). Conditions: absorbance 615 nm, about 18 h, stronger effect = higher value.
A short description of assay [8]: growth suppression of yeast trafficking mutant, preliminary HTS, modulators of trafficking downstream of Golgi apparatus project, 1536-format plate, OD 615 nm (AID 637; in the data active = inhibition above about 30%). Conditions: yeast transport mutant growth, absorbance 615 nm, 18 h; stronger effect = higher value.
Where [9] appears, read: H69AR cells + 2 uM doxorubicin, measured here: viability with 2 uM doxorubicin, stronger effect = lower value.
Where [10] appears, read: H69AR cells, compound alone cytotoxicity.

Activity calls are given as the source filed them.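 Rule for the calls, unless noted: active = Her2 level under about 52% in both replicate screens, with viability over 70% of control (limit read from the data); inconclusive = Her2 under the limit in one screen only, or viability under 70%; inactive = Her2 level above the set limit.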

Receptor tyrosine-protein kinase erbB-2 (Homo sapiens), sequence (P04626 whole entry, looked up): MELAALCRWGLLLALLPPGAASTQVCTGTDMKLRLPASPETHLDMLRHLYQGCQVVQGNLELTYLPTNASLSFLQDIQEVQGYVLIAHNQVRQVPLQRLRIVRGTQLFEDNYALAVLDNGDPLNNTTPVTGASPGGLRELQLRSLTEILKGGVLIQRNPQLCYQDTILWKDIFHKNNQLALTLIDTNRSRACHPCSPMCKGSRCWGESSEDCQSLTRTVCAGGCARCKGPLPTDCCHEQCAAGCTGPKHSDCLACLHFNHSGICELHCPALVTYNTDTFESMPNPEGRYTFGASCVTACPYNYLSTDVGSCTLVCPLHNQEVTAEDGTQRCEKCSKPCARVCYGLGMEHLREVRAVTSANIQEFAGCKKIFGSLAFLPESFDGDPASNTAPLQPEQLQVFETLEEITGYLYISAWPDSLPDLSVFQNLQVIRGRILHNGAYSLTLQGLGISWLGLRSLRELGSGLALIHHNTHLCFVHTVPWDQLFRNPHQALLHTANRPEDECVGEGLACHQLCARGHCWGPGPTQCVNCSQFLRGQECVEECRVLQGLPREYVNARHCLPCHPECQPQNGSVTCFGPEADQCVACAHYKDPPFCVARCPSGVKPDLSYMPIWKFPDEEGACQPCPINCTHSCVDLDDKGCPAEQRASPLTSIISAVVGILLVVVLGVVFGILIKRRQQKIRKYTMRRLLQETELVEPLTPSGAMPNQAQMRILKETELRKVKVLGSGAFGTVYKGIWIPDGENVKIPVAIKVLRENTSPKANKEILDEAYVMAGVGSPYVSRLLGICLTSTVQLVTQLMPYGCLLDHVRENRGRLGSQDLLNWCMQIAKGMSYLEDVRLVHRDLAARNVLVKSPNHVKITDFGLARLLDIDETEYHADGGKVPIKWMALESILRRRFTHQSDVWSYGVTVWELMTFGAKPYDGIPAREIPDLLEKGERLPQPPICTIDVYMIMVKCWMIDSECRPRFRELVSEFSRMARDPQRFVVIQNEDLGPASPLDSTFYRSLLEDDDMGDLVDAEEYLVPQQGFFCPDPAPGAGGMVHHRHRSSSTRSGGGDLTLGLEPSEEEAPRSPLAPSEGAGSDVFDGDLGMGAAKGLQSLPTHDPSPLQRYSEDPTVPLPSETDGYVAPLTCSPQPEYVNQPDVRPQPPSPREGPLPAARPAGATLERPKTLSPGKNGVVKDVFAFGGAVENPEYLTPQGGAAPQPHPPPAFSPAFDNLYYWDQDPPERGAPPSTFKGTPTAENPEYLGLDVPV

Usually viability stands for a read-out of living cells in per cent, often relative to untreated cells. As a reminder, the inhibition is the drop in the measured response relative to a control, in per cent. As to `Cc1ccc2cc(CN(CC(C)C)C(=O)C3CCCO3)c(=O)[nH]c2c1` (stereo not given), the viability was 95% in assay [1]; 95% (inactive) in assay [3]; 102% (inactive) in assay [4]; 102% (inactive) in assay [5]; 96.8% in assay [6] (setting [9]); 102% in assay [6] (setting [10]). Besides, in assay [2], the Her2 level is 98% (inactive). Besides, the differential viability (reversal) in assay [6] (H69AR cells + 2 uM doxorubicin) was 5.11% (inactive). The inhibition is -2.5% (inactive) in assay [7] and -4.18% (inactive) in assay [8].
In the case of `CCn1ncc(C2=NOC(C(=O)NCc3ccc(Cl)cc3)C2)c1C` (stereo not given), the viability is 83.5% in assay [1]; 83.5% (inactive) in assay [3]; 38.7% (inactive) in assay [4]; 24.4% (active) in assay [5]; 54.2% in assay [6] (setting [9]); 24.4% in assay [6] (setting [10]). Further, the Her2 level in assay [2] was 69.5% (inactive). Moreover, the differential viability (reversal) in assay [6] (H69AR cells + 2 uM doxorubicin) is -29.8% (inactive). Also, the figures for the inhibition in assay [7] and in assay [8] were -2.89% (inactive) and -0.32% (inactive), respectively.
In the case of `CCN(CC)c1nc2cc(OC)ccc2cc1C#N`, the viability is 104% in assay [1]; 104% (inactive) in assay [3]; 86.1% (inactive) in assay [4]; 68.2% (inactive) in assay [5]; 82.3% in assay [6] (setting [9]); 68.2% in assay [6] (setting [10]). The Her2 level in assay [2] is 80.5% (inactive). Moreover, the differential viability (reversal) in assay [6] (H69AR cells + 2 uM doxorubicin) is -14.1% (inactive). The figures for the inhibition in assay [7] and in assay [8] were -2.86% (inactive) and -5.24% (inactive), respectively.
On to `O=C(CN(c1ccccc1)S(=O)(=O)c1ccccc1)N1CCN(Cc2ccc3c(c2)OCO3)CC1`, for which the viability was 104% in assay [1]; 104% (inactive) in assay [3]; 92.7% (inactive) in assay [4]; 96.9% (inactive) in assay [5]; 91.8% in assay [6] (setting [9]); 96.9% in assay [6] (setting [10]). In assay [2], the Her2 level was 73% (inactive). The differential viability (reversal) in assay [6] (H69AR cells + 2 uM doxorubicin) is 5.03% (inactive). Besides, the results for the inhibition in assay [7] and in assay [8] were -6% (inactive) and 0.32% (inactive), respectively.
With `CCOC(=O)c1ccc(NS(=O)C23CC4CC(CC(C4)C2)C3)cc1` (stereo not given), the viability is 95.5% in assay [1]; 95.5% (inactive) in assay [3]; 74% (inactive) in assay [4]; 87.6% (inactive) in assay [5]; 92.2% in assay [6] (setting [9]); 87.6% in assay [6] (setting [10]). The Her2 level in assay [2] was 82% (inactive). Moreover, the differential viability (reversal) in assay [6] (H69AR cells + 2 uM doxorubicin) was -4.57% (inactive). For the same compound, the inhibition in assay [7] is -7.57% (inactive); in assay [8], 3.28% (inactive).
Turning to `Cc1cc(C)n2nc(SCC(=O)N(C)c3ccccc3)nc2n1`, the viability in assay [1] is 89.5%; in assay [3], 89.5% (inactive); in assay [4] it was 94.8% (inactive); in assay [5], 104% (inactive); in assay [6] (setting [9]) it was 102%; in assay [6] (setting [10]), 104%. The Her2 level in assay [2] is 87% (inactive). Moreover, in assay [6] (H69AR cells + 2 uM doxorubicin), the differential viability (reversal) is 1.41% (inactive). The inhibition in assay [7] was -7.57% (inactive); in assay [8], 6.39% (inactive).
Consider `O=C(C1CCCO1)N1CCc2ccccc21` (stereo not given), for which the viability was 85% in assay [1]; 85% (inactive) in assay [3]; 94% (inactive) in assay [4]; 92.4% (inactive) in assay [5]; 97.8% in assay [6] (setting [9]); 92.4% in assay [6] (setting [10]). Besides, in assay [2], the Her2 level is 92.5% (inactive). For the same compound, the differential viability (reversal) in assay [6] (H69AR cells + 2 uM doxorubicin) is -5.42% (inactive). Further, the values for the inhibition in assay [7] and in assay [8] were -4.8% (inactive) and -0.32% (inactive), respectively.
Regarding `COCc1nnc(NC(=O)c2ccc(NC(C)=O)cc2)s1`, the viability in assay [1] is 100%; in assay [3], 100% (inactive); in assay [4], 86.4% (inactive); in assay [5] it was 105% (inactive); in assay [6] (setting [9]), 90.2%; in assay [6] (setting [10]), 105%. For the same compound, in assay [2], the Her2 level is 102% (inactive). In addition, the differential viability (reversal) in assay [6] (H69AR cells + 2 uM doxorubicin) was 14.8% (inactive). For the same compound, the values for the inhibition in assay [7] and in assay [8] were 0.13% (inactive) and -9.19% (inactive), respectively.
With `CCN(CC)c1ccc2c(C)c(-c3ccc(N)cc3)c(=O)oc2c1`, the viability in assay [1] is 96.5%; in assay [3], 96.5% (inactive); in assay [4], 60.4% (inactive); in assay [5], 61.8% (inactive); in assay [6] (setting [9]), 71.6%; in assay [6] (setting [10]), 61.8%. Also, the Her2 level in assay [2] was 84.5% (inactive). Further, the differential viability (reversal) in assay [6] (H69AR cells + 2 uM doxorubicin) was -9.77% (inactive). Besides, the inhibition is -7.33% (inactive) in assay [7] and 12.3% (inactive) in assay [8].
As for `Cc1nc2sc(C(c3cccc(F)c3)N3CCC(C)CC3)c(O)n2n1` (stereo not given), the viability in assay [1] was 88%; in assay [3], 88% (inactive); in assay [4] it was 101% (inactive); in assay [5] it was 96.3% (inactive); in assay [6] (setting [9]), 86.7%; in assay [6] (setting [10]), 96.3%. Moreover, the Her2 level in assay [2] is 77% (inactive). In assay [6] (H69AR cells + 2 uM doxorubicin), the differential viability (reversal) is 9.65% (inactive). In addition, the inhibition in assay [7] was -6.71% (inactive); in assay [8], 1.75% (inactive).
With `O=C1NCCCc2c1no[n+]2[O-]`, the viability was 100% in assay [1]; 100% (inactive) in assay [3]; 84.1% (inactive) in assay [4]; 104% (inactive) in assay [5]; 99.2% in assay [6] (setting [9]); 104% in assay [6] (setting [10]). In addition, in assay [2], the Her2 level is 103% (inactive). For the same compound, in assay [6] (H69AR cells + 2 uM doxorubicin), the differential viability (reversal) is 4.5% (inactive). In addition, the results for the inhibition in assay [7] and in assay [8] were -0.13% (inactive) and -3.71% (inactive), respectively.
Take `Nc1nonc1-n1nnc(C(=O)c2ccccc2)c1-c1ccccc1`: the viability in assay [1] was 96.5%; in assay [3], 96.5% (inactive); in assay [4] it was 63.6% (inactive); in assay [5], 99.4% (inactive); in assay [6] (setting [9]), 91.4%; in assay [6] (setting [10]), 99.4%. Also, the Her2 level in assay [2] was 100% (inactive). In assay [6] (H69AR cells + 2 uM doxorubicin), the differential viability (reversal) was 7.96% (inactive). Also, the inhibition in assay [7] is -6.58% (inactive); in assay [8] it was 6.03% (inactive).
For `CCCCOc1ccc(-c2nnn(C(C)(C)C(=O)OC)n2)cc1`, the viability in assay [1] was 96%; in assay [3] it was 96% (inactive); in assay [4] it was 86% (inactive); in assay [5], 92.2% (inactive); in assay [6] (setting [9]), 99.3%; in assay [6] (setting [10]), 92.2%. Also, the Her2 level in assay [2] was 107% (inactive). Besides, the differential viability (reversal) in assay [6] (H69AR cells + 2 uM doxorubicin) was -7.05% (inactive). Moreover, the results for the inhibition in assay [7] and in assay [8] were -0.91% (inactive) and -4.29% (inactive), respectively.
Turning to `COc1cc(OC)cc(-c2nc3nc(C)c(CCC(=O)O)c(C)n3n2)c1`, the viability in assay [1] was 106%; in assay [3], 106% (inactive); in assay [4], 80.1% (inactive); in assay [5], 91.5% (inactive); in assay [6] (setting [9]), 84%; in assay [6] (setting [10]), 91.5%. Further, in assay [2], the Her2 level is 81.5% (inactive). In addition, in assay [6] (H69AR cells + 2 uM doxorubicin), the differential viability (reversal) was 7.47% (inactive). Further, the figures for the inhibition in assay [7] and in assay [8] were -4.08% (inactive) and 0.18% (inactive), respectively.
On to `COCCNC(=O)c1ccc(CS(=O)(=O)c2ccc(OC)cc2)o1`, for which the viability in assay [1] was 97%; in assay [3], 97% (inactive); in assay [4], 87% (inactive); in assay [5] it was 109% (inactive); in assay [6] (setting [9]), 93.5%; in assay [6] (setting [10]) it was 109%. In assay [2], the Her2 level was 121% (inactive). Further, in assay [6] (H69AR cells + 2 uM doxorubicin), the differential viability (reversal) is 15.8% (inactive). Further, the inhibition in assay [7] was -1.03% (inactive); in assay [8], 2.67% (inactive).
